Source: ChEMBL document CHEMBL2434844, “Synthesis, antimicrobial, antioxidant activities of novel 6-aryl-5-cyano thiouracil derivatives” (Eur J Med Chem, 2013)
Converted amounts (≈) assume the structure as drawn. The source made the active and inactive calls. No cut-off for these calls is given here.

Legend:
[1] = system: Candida albicans; assay: Antifungal activity against Candida albicans ATCC 26555 at 10 mg/disc after 48 hrs by disc-diffusion method; format: functional
Outline: (§1)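 Disc diffusion per Bauer method under NCCLS conditions on nutrient agar/Mueller-Hinton agar. Compound dissolved in sterile DMSO at 10 mg/mL, filtered 0.2 µm, stored frozen at -15 °C; 10 mg/disc in DMSO applied. DMSO control. Inhibition zone diameter measured in mm after 48 h incubation at 28 °C.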

[2] = system: Escherichia coli; assay: Antibacterial activity against Escherichia coli ATCC 11775 after 24 hrs by microdilution technique; format: functional
Outline: (§2)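 MIC by agar microdilution on Mueller-Hinton agar per NCCLS 1997. Bacteria subcultured overnight at 37 °C on MHA, Candida on SDA at 35 °C for 24-48 h, each passaged at least twice. Incubated 37 °C in humid chamber, read after 24 h.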

[3] = system: Staphylococcus aureus; assay: Antibacterial activity against Staphylococcus aureus ATCC 12600 after 24 hrs by microdilution technique; format: functional; outline: as §2
[4] = system: Aspergillus flavus; assay: Antifungal activity against Aspergillus flavus ATCC 11495 at 10 mg/disc after 48 hrs by disc-diffusion method; format: functional; outline: as §1
[5] = system: Escherichia coli; assay: Antibacterial activity against Escherichia coli ATCC 11775 at 10 mg/disc after 48 hrs by disc-diffusion method; format: functional, DSM 30083 = JCM 1649; outline: as §1
[6] = system: Bacillus cereus; assay: Antibacterial activity against Bacillus cereus ATCC 14579 at 10 mg/disc after 48 hrs by disc-diffusion method; format: functional; outline: as §1
[7] = system: Bacillus cereus; assay: Antibacterial activity against Bacillus cereus ATCC 14579 after 24 hrs by microdilution technique; format: functional; outline: as §2
[8] = system: Staphylococcus aureus; assay: Antibacterial activity against Staphylococcus aureus ATCC 12600 at 10 mg/disc after 48 hrs by disc-diffusion method; format: functional; outline: as §1
[9] = system: Aspergillus flavus; assay: Antifungal activity against Aspergillus flavus ATCC 11495 after 24 hrs by microdilution technique; format: functional
[10] = system: Candida albicans; assay: Antifungal activity against Candida albicans ATCC 26555 after 24 hrs by microdilution technique; format: functional; outline: as §2

Structure (SMILES) | MIC ([2]; DSM 30083 = JCM 1649, 24 h) | MIC ([3]; ATCC 12600, 24 h) | MIC ([7]; ATCC 14579, 24 h) | MIC [9] | MIC [10] | MIC ([9]; ATCC 11495, 24 h) | MIC ([10]; ATCC 26555, 24 h) | MIC [3] | MIC ([2]; DSM 30083 = JCM 1649) | MIC [7] | diameter of the inhibition zone (DIZ) [1] | diameter of the inhibition zone (DIZ) [4] | diameter of the inhibition zone (DIZ) [5] | diameter of the inhibition zone (DIZ) [6] | diameter of the inhibition zone (DIZ) [8] | diameter of the inhibition zone (DIZ) ([5]; DSM 30083 = JCM 1649)
COc1cc(-c2[nH]c(=S)n3ncnc3c2C#N)cc(OC)c1OC | 128 µg/mL (≈ 373 µM) | 128 µg/mL (≈ 373 µM) | 128 µg/mL (≈ 373 µM) |  |  | 256 µg/mL (≈ 746 µM) | 128 µg/mL (≈ 373 µM) |  |  |  | 8 mm | 7 mm | 6 mm | 5 mm | 7 mm | 
N#Cc1c(-c2ccc(F)cc2)[nH]c(=S)n2ncnc12 | 128 µg/mL (≈ 472 µM) | 128 µg/mL (≈ 472 µM) | 128 µg/mL (≈ 472 µM) |  |  | 256 µg/mL (≈ 944 µM) | 128 µg/mL (≈ 472 µM) |  |  |  | 8 mm | 7 mm | 8 mm | 6 mm | 7 mm | 
N#Cc1c(-c2ccc(Br)cc2)[nH]c(=S)n2c(=S)[nH]nc12 | 64 µg/mL (≈ 176 µM) |  | 64 µg/mL (≈ 176 µM) | inactive |  |  | 32 µg/mL (≈ 87.9 µM) | inactive |  |  | 12 mm | inactive | 11 mm | 10 mm | inactive | 
N#Cc1c(-c2ccc(Br)cc2)[nH]c(=S)n2ncnc12 | 128 µg/mL (≈ 385 µM) | 128 µg/mL (≈ 385 µM) | 128 µg/mL (≈ 385 µM) |  |  | 256 µg/mL (≈ 771 µM) | 128 µg/mL (≈ 385 µM) |  |  |  | 8 mm | 7 mm | 7 mm | 5 mm | 6 mm | 
N#Cc1c(-c2ccc(Br)cc2)[nH]c(=S)n2c(=O)c(=O)[nH]nc12 |  | 32 µg/mL (≈ 85.1 µM) |  |  | inactive | 16 µg/mL (≈ 42.5 µM) |  |  | inactive | inactive | inactive | 17 mm |  | inactive | 13 mm | inactive
N#Cc1c(-c2ccc(Br)cc2)[nH]c(=S)n2c(=O)[nH]nc12 |  | 64 µg/mL (≈ 184 µM) |  | inactive | inactive |  |  |  | inactive | inactive | inactive | inactive |  | inactive | 11 mm | inactive
N#Cc1c(-c2ccc(F)cc2)[nH]c(=S)n2c(=S)[nH]nc12 | 64 µg/mL (≈ 211 µM) |  | 64 µg/mL (≈ 211 µM) | inactive |  |  | 32 µg/mL (≈ 105 µM) | inactive |  |  | 12 mm | inactive | 11 mm | 11 mm | inactive | 
Cc1nc2c(C#N)c(-c3ccc(F)cc3)[nH]c(=S)n2n1 | 128 µg/mL (≈ 449 µM) | 128 µg/mL (≈ 449 µM) | 128 µg/mL (≈ 449 µM) |  |  | 256 µg/mL (≈ 897 µM) | 128 µg/mL (≈ 449 µM) |  |  |  | 8 mm | 7 mm | 7 mm | 5 mm | 7 mm | 
COc1cc(-c2[nH]c(=S)n3nc(C)nc3c2C#N)cc(OC)c1OC | 128 µg/mL (≈ 358 µM) | 128 µg/mL (≈ 358 µM) | 128 µg/mL (≈ 358 µM) |  |  | 256 µg/mL (≈ 716 µM) | 128 µg/mL (≈ 358 µM) |  |  |  | 8 mm | 7 mm | 7 mm | 6 mm | 6 mm | 
Cc1nc2c(C#N)c(-c3ccc(Br)cc3)[nH]c(=S)n2n1 | 128 µg/mL (≈ 370 µM) | 128 µg/mL (≈ 370 µM) | 128 µg/mL (≈ 370 µM) |  |  | 256 µg/mL (≈ 739 µM) | 128 µg/mL (≈ 370 µM) |  |  |  | 8 mm | 7 mm | 6 mm | 6 mm | 7 mm | 
Cc1nnc2c(C#N)c(-c3ccc(Br)cc3)[nH]c(=S)n12 |  |  |  | inactive | inactive |  |  | inactive | inactive | inactive | inactive | inactive |  | inactive | inactive | inactive

Continued, in another order:

MIC ([2]; DSM 30083 = JCM 1649, 24 h) | MIC ([3]; ATCC 12600, 24 h) | MIC ([7]; ATCC 14579, 24 h) | MIC [9] | MIC [10] | MIC ([9]; ATCC 11495, 24 h) | MIC ([10]; ATCC 26555, 24 h) | MIC [3] | MIC ([2]; DSM 30083 = JCM 1649) | MIC [7] | Structure (SMILES) | diameter of the inhibition zone (DIZ) [1] | diameter of the inhibition zone (DIZ) [4] | diameter of the inhibition zone (DIZ) [5] | diameter of the inhibition zone (DIZ) [6] | diameter of the inhibition zone (DIZ) [8] | diameter of the inhibition zone (DIZ) ([5]; DSM 30083 = JCM 1649)
32 µg/mL (≈ 80.5 µM) | 32 µg/mL (≈ 80.5 µM) | 32 µg/mL (≈ 80.5 µM) | inactive | inactive |  |  |  |  |  | COc1cc(-c2[nH]c(=S)nc(-n3nc(C)cc3C)c2C#N)cc(OC)c1OC | inactive | inactive | 12 mm | 11 mm | 11 mm | 
32 µg/mL (≈ 72.7 µM) | 32 µg/mL (≈ 72.7 µM) | 32 µg/mL (≈ 72.7 µM) |  |  | 32 µg/mL (≈ 72.7 µM) | 32 µg/mL (≈ 72.7 µM) |  |  |  | COc1ccc(/C=N/Nc2nc(=S)[nH]c(-c3ccc(Br)cc3)c2C#N)cc1 | 16 mm | 14 mm | 12 mm | 16 mm | 18 mm | 
32 µg/mL (≈ 72.8 µM) | 32 µg/mL (≈ 72.8 µM) | 32 µg/mL (≈ 72.8 µM) |  |  | 32 µg/mL (≈ 72.8 µM) | 32 µg/mL (≈ 72.8 µM) |  |  |  | COc1cc(-c2[nH]c(=S)nc(N/N=C/c3ccc(F)cc3)c2C#N)cc(OC)c1OC | 16 mm | 15 mm | 12 mm | 17 mm | 19 mm | 
32 µg/mL (≈ 70.9 µM) | 32 µg/mL (≈ 70.9 µM) | 32 µg/mL (≈ 70.9 µM) |  |  | 32 µg/mL (≈ 70.9 µM) | 32 µg/mL (≈ 70.9 µM) |  |  |  | COc1ccc(/C=N/Nc2nc(=S)[nH]c(-c3cc(OC)c(OC)c(OC)c3)c2C#N)cc1 | 15 mm | 15 mm | 12 mm | 15 mm | 17 mm | 
32 µg/mL (≈ 82.8 µM) | 32 µg/mL (≈ 82.8 µM) | 32 µg/mL (≈ 82.8 µM) | inactive | inactive |  |  |  |  |  | Cc1cc(C)n(-c2nc(=S)[nH]c(-c3ccc(Br)cc3)c2C#N)n1 | inactive | inactive | 11 mm | 12 mm | 12 mm | 
32 µg/mL (≈ 98.3 µM) | 32 µg/mL (≈ 98.3 µM) | 32 µg/mL (≈ 98.3 µM) | inactive | inactive |  |  |  |  |  | Cc1cc(C)n(-c2nc(=S)[nH]c(-c3ccc(F)cc3)c2C#N)n1 | inactive | inactive | 11 mm | 12 mm | 13 mm | 
64 µg/mL (≈ 170 µM) |  | 64 µg/mL (≈ 170 µM) | inactive |  |  | 32 µg/mL (≈ 85.2 µM) | inactive |  |  | COc1cc(-c2[nH]c(=S)n3c(=S)[nH]nc3c2C#N)cc(OC)c1OC | 12 mm | inactive | 10 mm | 11 mm | inactive | 
32 µg/mL (≈ 118 µM) | 16 µg/mL (≈ 58.8 µM) | 32 µg/mL (≈ 118 µM) | inactive | inactive |  |  |  |  |  | N#Cc1c(-c2ccc(F)cc2)[nH]c(=S)n2nnnc12 | inactive | inactive | 13 mm | 15 mm | 15 mm | 
32 µg/mL (≈ 96 µM) | 16 µg/mL (≈ 48 µM) | 32 µg/mL (≈ 96 µM) | inactive | inactive |  |  |  |  |  | N#Cc1c(-c2ccc(Br)cc2)[nH]c(=S)n2nnnc12 | inactive | inactive | 12 mm | 13 mm | 14 mm | 
16 µg/mL (≈ 59 µM) | 16 µg/mL (≈ 59 µM) | 16 µg/mL (≈ 59 µM) |  |  | 16 µg/mL (≈ 59 µM) | 16 µg/mL (≈ 59 µM) |  |  |  | N#Cc1c(-c2ccc(F)cc2)[nH]c(=S)n2cnnc12 | 18 mm | 19 mm | 14 mm | 19 mm | 22 mm | 
32 µg/mL (≈ 92.9 µM) | 16 µg/mL (≈ 46.5 µM) | 32 µg/mL (≈ 92.9 µM) | inactive | inactive |  |  |  |  |  | COc1cc(-c2[nH]c(=S)n3nnnc3c2C#N)cc(OC)c1OC | inactive | inactive | 12 mm | 12 mm | 14 mm | 
